This passage reports IC50 results from ChEMBL document CHEMBL4765409, “Synthesis and biological evaluation of geniposide derivatives as potent and selective PTPlB inhibitors” (Eur J Med Chem, 2020).

A value given as a limit tells only on which side of the number the result lay.

Assay [1] deals with T1, Tyrosine-protein phosphatase non-receptor type 2 (Homo sapiens, UniProt P17706).
T1 sequence (P17706 whole entry): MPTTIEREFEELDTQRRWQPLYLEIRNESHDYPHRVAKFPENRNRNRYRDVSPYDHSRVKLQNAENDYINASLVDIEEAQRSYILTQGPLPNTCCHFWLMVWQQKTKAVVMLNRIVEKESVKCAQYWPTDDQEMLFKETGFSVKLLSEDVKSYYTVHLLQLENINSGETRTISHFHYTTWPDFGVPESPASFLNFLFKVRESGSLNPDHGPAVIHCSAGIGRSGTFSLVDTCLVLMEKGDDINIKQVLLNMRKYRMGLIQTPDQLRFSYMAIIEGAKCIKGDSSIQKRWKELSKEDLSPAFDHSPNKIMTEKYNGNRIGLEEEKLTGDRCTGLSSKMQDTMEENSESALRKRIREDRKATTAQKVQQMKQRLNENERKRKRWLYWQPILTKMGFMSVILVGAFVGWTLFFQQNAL
Nature of the assay: Inhibition of recombinant human TCPTP using pNPP as substrate measured after 30 mins. In a few lines:
(§1)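 75 nM recombinant enzyme (PTP1B, TCPTP or SHP2) with 2.5 mM pNPP in 10 mM Tris, 25 mM NaCl, 1 mM EDTA, pH 7.1; compounds added from DMSO. Reaction run 30 min at room temperature, stopped with 2.0 N NaOH, pNP read at 405 nm. Sodium vanadate as positive control. IC50 from enzyme progress curves; means of triplicates, repeated twice.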

In assay [2] the target is T2, Tyrosine-protein phosphatase non-receptor type 1 (Homo sapiens, UniProt P18031).
T2 sequence (P18031 whole entry): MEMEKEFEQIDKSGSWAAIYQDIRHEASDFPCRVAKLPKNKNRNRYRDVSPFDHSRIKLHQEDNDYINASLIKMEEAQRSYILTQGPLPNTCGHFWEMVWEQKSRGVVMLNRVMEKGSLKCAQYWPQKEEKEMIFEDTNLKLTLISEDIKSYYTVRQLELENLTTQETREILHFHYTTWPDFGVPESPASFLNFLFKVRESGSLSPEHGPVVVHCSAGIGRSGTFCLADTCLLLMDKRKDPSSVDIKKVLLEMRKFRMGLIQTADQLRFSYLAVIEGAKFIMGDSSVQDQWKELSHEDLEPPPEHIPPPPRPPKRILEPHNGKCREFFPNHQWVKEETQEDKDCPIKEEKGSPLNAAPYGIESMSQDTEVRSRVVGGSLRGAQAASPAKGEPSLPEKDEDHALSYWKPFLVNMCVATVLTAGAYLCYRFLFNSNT
Kind of assay: Inhibition of recombinant human PTP1B using pNPP as substrate measured after 30 mins. In a few lines: as §1

The target in assay [3] is T3, Tyrosine-protein phosphatase non-receptor type 11 (Homo sapiens, UniProt Q06124).
T3 sequence (Q06124 whole entry): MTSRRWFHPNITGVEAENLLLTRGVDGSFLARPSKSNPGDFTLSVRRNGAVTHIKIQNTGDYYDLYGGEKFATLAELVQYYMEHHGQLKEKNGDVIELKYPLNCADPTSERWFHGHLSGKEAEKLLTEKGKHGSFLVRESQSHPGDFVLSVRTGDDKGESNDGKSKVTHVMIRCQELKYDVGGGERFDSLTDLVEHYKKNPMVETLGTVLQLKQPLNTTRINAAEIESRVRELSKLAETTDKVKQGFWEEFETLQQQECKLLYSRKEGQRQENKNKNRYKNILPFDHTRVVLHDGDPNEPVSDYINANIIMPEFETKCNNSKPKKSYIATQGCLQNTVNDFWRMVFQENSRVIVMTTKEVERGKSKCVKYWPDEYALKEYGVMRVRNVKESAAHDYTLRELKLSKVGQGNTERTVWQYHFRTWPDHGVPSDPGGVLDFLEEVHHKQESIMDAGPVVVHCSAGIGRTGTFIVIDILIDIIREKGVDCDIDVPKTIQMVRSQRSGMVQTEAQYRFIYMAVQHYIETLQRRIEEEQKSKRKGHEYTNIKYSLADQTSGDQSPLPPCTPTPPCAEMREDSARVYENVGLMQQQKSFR
Kind of assay: Inhibition of recombinant SHP2 (unknown origin) using pNPP as substrate measured after 30 mins. In a few lines: as §1

The target in assay [4] is T2, Tyrosine-protein phosphatase non-receptor type 1. Kind of assay: Inhibition of recombinant human PTP1B (1 to 322 residues) expressed in Escherichia coli using IR5 (1142 to 1153, pY1146) as substrate by malachite green dye based colorimetric assay.

In the case of `O=C1C[C@@H](O[C@@H]2O[C@H](CO)[C@@H](O)[C@H](O)[C@H]2O)CO1`, the IC50 was above 50 µM in assay [1], 5.8 µM in assay [2], above 50 µM in assay [3] and 5.14 µM in assay [4].
